# Data reported in ChEMBL document CHEMBL1121898, “Potential antiestrogens. Synthesis and evaluation of mammary tumor inhibiting activity of 1,2-dialkyl-1,2-bis(3'-hydroxyphenyl)ethanes” (1981).
# “And” between values parts separate entries of the source, which are not always exact repeats. Equal entries are not always repeated. The source made the active and inactive calls.
# Legend:
# Rattus norvegicus [1] = species: Rattus norvegicus; assay: Complete remission of DMBA-induced hormone-dependent mammary carcinoma tumors in rats at 36 mg; format: functional
# How it was run: (§1)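 Female SD rats bearing DMBA-induced, hormone-dependent mammary adenocarcinoma, with at least one tumor >140 mm², were grouped in tens. Dosing was sc per kg body weight: a single dose daily Monday–Thursday and a double dose Friday. Ovariectomy served as the comparison arm. Complete remission was defined as a tumor no longer palpable. Body weight and tumor area changes were also recorded.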
# Rattus norvegicus [2] = species: Rattus norvegicus; assay: Complete remission of DMBA-induced hormone-dependent mammary carcinoma tumors in rats at 72 mg; format: functional; how it was run: as §1
# Rattus norvegicus [3] = species: Rattus norvegicus; assay: Final number of DMBA-induced hormone-dependent mammary carcinoma tumors in rats at 36 mg; format: functional
# How it was run: (§2)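 Sprague-Dawley rats carrying DMBA-induced, hormone-dependent mammary adenocarcinoma, at least one tumor >140 mm², were placed in groups of ten. Compounds were given sc, with doses in mg/kg: a single daily dose Monday to Thursday and a double dose on Friday. Ovariectomy served as a comparator group. New tumors arising during the test were counted.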
# Rattus norvegicus [4] = species: Rattus norvegicus; assay: Partial remission of DMBA-induced hormone-dependent mammary carcinoma tumors in rats at 18 mg; format: functional
# How it was run: (§3)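 DMBA-induced, hormone-dependent mammary adenocarcinoma in SD rats. Rats bearing at least one tumor >140 mm² were placed in groups of ten. Compound was given sc as a single dose (mg/kg) daily Monday–Thursday and a double dose on Friday. Tumors were counted at the start and as new tumors; responses were scored as complete remission (not palpable), partial remission (≥50% reduction), no change or progression. Tumor area and body weight were recorded as % change.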
# Rattus norvegicus [5] = species: Rattus norvegicus; assay: Partial remission of DMBA-induced hormone-dependent mammary carcinoma tumors in rats at 72 mg; format: functional; how it was run: as §3
# Rattus norvegicus [6] = species: Rattus norvegicus; assay: Percent change in body weight DMBA-induced hormone-dependent mammary carcinoma tumors in rats at 18 mg for 7 days; format: functional; how it was run: as §3
# Rattus norvegicus [7] = species: Rattus norvegicus; assay: Percent change in body weight DMBA-induced hormone-dependent mammary carcinoma tumors in rats at 72 mg for 7 days; format: functional
# Rattus norvegicus [8] = species: Rattus norvegicus; assay: Percent change in DMBA-induced hormone-dependent mammary carcinoma tumor area at 36 mg after 28 days; format: functional; how it was run: as §3
# Rattus norvegicus [9] = species: Rattus norvegicus; assay: Percent change in DMBA-induced hormone-dependent mammary carcinoma tumor area at 18 mg after 28 days; format: functional; how it was run: as §3
# Rattus norvegicus [10] = species: Rattus norvegicus; assay: Partial remission of DMBA-induced hormone-dependent mammary carcinoma tumors in rats at 36 mg; format: functional; how it was run: as §3
# Rattus norvegicus [11] = species: Rattus norvegicus; assay: Percent unchanged tumor size of DMBA-induced hormone-dependent mammary carcinoma tumors in rats at 36 mg; format: functional
# Rattus norvegicus [12] = species: Rattus norvegicus; assay: Percent unchanged tumor size of DMBA-induced hormone-dependent mammary carcinoma tumors in rats at 72 mg; format: functional
# Rattus norvegicus [13] = species: Rattus norvegicus; assay: Percent unchanged tumor size of DMBA-induced hormone-dependent mammary carcinoma tumors in rats at 18 mg; format: functional
# Rattus norvegicus [14] = species: Rattus norvegicus; assay: Progression of DMBA-induced hormone-dependent mammary carcinoma tumors in rats at 72 mg; format: functional; how it was run: as §3
# Rattus norvegicus [15] = species: Rattus norvegicus; assay: Progression of DMBA-induced hormone-dependent mammary carcinoma tumors in rats at 18 mg; format: functional
# Rattus norvegicus [16] = species: Rattus norvegicus; assay: Complete remission of DMBA-induced hormone-dependent mammary carcinoma tumors in rats at 18 mg; format: functional; how it was run: as §1
# Rattus norvegicus [17] = species: Rattus norvegicus; assay: Initial tumor number of DMBA-induced hormone-dependent mammary carcinoma in rats at 36 mg; format: functional; how it was run: as §3
# Rattus norvegicus [18] = species: Rattus norvegicus; assay: Initial tumor number of DMBA-induced hormone-dependent mammary carcinoma in rats at 72 mg; format: functional; how it was run: as §3
# MCF7 [19] = assay: Inhibition of estrogen receptor positive MCF-7 cell proliferation as percent treated/control cell number after 10 days at 10e-6 M; format: functional, Homo sapiens
# How it was run: (§4)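 MCF-7 cells were grown in McCoy's 5a medium with fetal bovine serum stripped by DCC (0.5 h, 45 °C). Compounds were dissolved in ethanol (final ≤0.5%) and diluted in complete medium. Cells were seeded at 5×10^4 cells/plate. On day 10, three replicate plates per group were counted by Coulter counter, three counts per plate. Percent T/C = test/control. In a retest, compounds were given at 10^-7 M with 17β-estradiol at 10^-7 or 10^-8 M.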
# MCF7 [20] = assay: Inhibition of estrogen receptor positive MCF-7 cell proliferation as percent treated/control cell number after 10 days at 10e-7 M; format: functional, Homo sapiens; how it was run: as §4
# MCF7 [21] = assay: Inhibition of estrogen receptor positive MCF-7 cell proliferation as percent treated/control cell number after 10 days at 10e-7 M with 10e-7 M 17-beta-estradiol; format: functional, Homo sapiens; how it was run: as §4
# MCF7 [22] = assay: Inhibition of estrogen receptor positive MCF-7 cell proliferation as percent treated/control cell number after 10 days at 10e-8 M; format: functional, Homo sapiens; how it was run: as §4
# MCF7 [23] = assay: Inhibition of estrogen receptor positive MCF-7 cell proliferation as cell number after 10 days at 10e-8 M; format: functional, Homo sapiens; how it was run: as §4
# MCF7 [24] = assay: Inhibition of estrogen receptor positive MCF-7 cell proliferation as cell number after 10 days at 10e-9 M; format: functional, Homo sapiens; how it was run: as §4
# MCF7 [25] = assay: Inhibition of estrogen receptor positive MCF-7 cell proliferation as percent treated/control cell number after 10 days at 10e-9 M; format: functional, Homo sapiens; how it was run: as §4
# MCF7 [26] = assay: Inhibition of estrogen receptor positive MCF-7 cell proliferation as cell number after 10 days at 10e-6 M; format: functional, Homo sapiens; how it was run: as §4
# MCF7 [27] = assay: Inhibition of estrogen receptor positive MCF-7 cell proliferation as cell number after 10 days at 10e-7 M and 10e-8 M 17-beta-estradiol; format: functional, Homo sapiens; how it was run: as §4
# MCF7 [28] = assay: Inhibition of estrogen receptor positive MCF-7 cell proliferation as cell number after 10 days at 10e-7 M and 10e-7 M 17-beta-estradiol; format: functional, Homo sapiens; how it was run: as §4
# MCF7 [29] = assay: (§5) Inhibition of estrogen receptor positive MCF-7 cell proliferation as cell number after 10 days at 10e-7 M; format: functional, Homo sapiens; how it was run: as §4
# MCF7 [30] = assay: as §5; format: functional, Homo sapiens; how it was run: as §4; remark: listed apart in the source
# Rattus norvegicus [31] = species: Rattus norvegicus; assay: Initial tumor number of DMBA-induced hormone-dependent mammary carcinoma in rats at 18 mg; format: functional; how it was run: as §3
# Rattus norvegicus [32] = species: Rattus norvegicus; assay: Percent change in DMBA-induced hormone-dependent mammary carcinoma tumor area at 72 mg after 28 days; format: functional; how it was run: as §3
# [33] = target: T1, Estrogen receptor (Mus musculus) (UniProt O08537+P19785); assay: Antiestrogenic activity in uterotrophic test in mice at 0.1 ug (experiment 1); format: functional
# T1 sequence (O08537 whole entry, looked up): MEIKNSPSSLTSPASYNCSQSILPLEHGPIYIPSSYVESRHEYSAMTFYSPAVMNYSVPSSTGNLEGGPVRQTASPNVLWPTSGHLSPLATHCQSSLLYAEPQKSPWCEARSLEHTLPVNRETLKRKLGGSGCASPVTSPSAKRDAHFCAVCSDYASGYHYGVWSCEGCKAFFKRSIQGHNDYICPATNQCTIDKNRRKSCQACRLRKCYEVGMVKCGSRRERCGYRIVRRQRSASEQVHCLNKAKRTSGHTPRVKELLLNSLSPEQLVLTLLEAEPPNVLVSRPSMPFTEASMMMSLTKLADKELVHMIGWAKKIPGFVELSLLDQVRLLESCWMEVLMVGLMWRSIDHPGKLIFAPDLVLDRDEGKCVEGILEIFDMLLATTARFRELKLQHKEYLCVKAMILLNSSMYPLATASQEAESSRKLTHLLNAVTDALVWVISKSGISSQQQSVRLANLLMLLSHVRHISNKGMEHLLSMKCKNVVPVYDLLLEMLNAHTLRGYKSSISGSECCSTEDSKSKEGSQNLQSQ
# T1 sequence (P19785 whole entry, looked up): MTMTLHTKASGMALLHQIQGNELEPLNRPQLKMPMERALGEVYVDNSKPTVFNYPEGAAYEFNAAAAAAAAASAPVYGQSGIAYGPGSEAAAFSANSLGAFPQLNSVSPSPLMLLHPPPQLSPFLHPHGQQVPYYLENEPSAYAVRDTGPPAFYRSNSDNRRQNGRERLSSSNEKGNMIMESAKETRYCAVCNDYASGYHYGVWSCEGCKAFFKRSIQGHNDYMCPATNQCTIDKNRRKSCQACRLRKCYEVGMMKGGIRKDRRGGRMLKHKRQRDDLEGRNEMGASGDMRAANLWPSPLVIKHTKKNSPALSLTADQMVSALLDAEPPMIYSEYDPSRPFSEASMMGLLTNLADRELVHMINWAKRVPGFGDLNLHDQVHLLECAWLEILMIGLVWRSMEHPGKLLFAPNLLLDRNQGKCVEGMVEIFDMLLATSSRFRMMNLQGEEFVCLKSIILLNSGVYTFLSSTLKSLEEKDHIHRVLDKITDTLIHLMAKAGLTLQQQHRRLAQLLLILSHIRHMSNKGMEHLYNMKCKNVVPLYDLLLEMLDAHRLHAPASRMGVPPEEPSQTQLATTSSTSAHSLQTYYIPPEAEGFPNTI
# How it was run: (§6)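 Immature female NMRI mice, 20 days old (14.5 ± 1.2 g), randomly grouped 10 per group. Each received a daily sc injection for 3 days of 0.1 mL olive oil solution containing test compound, together with estrone to stimulate uterine growth. Uteri were removed 24 h after the last injection and weighed. Results are reported as % inhibition of the estrone-stimulated uterine weight gain, mean ± SD.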
# [34] = target: T1, Estrogen receptor (Mus musculus); assay: Antiestrogenic activity in uterotrophic test in mice at 5 ug (experiment 2); format: functional; how it was run: as §6
# [35] = target: T1, Estrogen receptor (Mus musculus); assay: Antiestrogenic activity in uterotrophic test in mice at 500 ug (experiment 3); format: functional; how it was run: as §6
# [36] = target: T1, Estrogen receptor (Mus musculus); assay: Antiestrogenic activity in uterotrophic test in mice at 0 ug (experiment 2); format: functional; how it was run: as §6
# [37] = target: T1, Estrogen receptor (Mus musculus); assay: Antiestrogenic activity in uterotrophic test in mice at 0 ug (experiment 3); format: functional; how it was run: as §6
# [38] = target: T1, Estrogen receptor (Mus musculus); assay: Antiestrogenic activity in uterotrophic test in mice at 50 ug (experiment 3); format: functional; how it was run: as §6
# MCF7 [39] = assay: Inhibition of estrogen receptor positive MCF-7 cell proliferation as percent treated/control cell number after 10 days at 10e-7 M with 10e-8 M 17-beta-estradiol; format: functional, Homo sapiens; how it was run: as §4
# [40] = target: T1, Estrogen receptor (Mus musculus); assay: Estrogenic activity in uterotrophic test in mice; No effect; format: functional
# How it was run: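 Immature (20-day-old) female NMRI mice, 14.5 ± 1.2 g, randomized into groups of 10. Given the test compound sc daily for 3 days in 0.1 mL olive oil. Uteri removed 24 h after the last injection; uterine weight taken as the read-out, means ± SD. Dose in μg.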
# [41] = target: T1, Estrogen receptor (Mus musculus); assay: Inhibitory activity in mouse uterine weight test at 5 ug (experiment 2); format: functional
# How it was run: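 Antiuterotrophic (Dorfman) assay in immature 20-day-old female NMRI mice, groups of 10. Uterine growth was stimulated with estrone (0.1 μg) and the test compound was given alongside it, sc daily for 3 days in 0.1 mL olive oil. Uteri were taken 24 h after the last dose. Uterine weight is reported as means ± SD and inhibition as % of the estrone-stimulated response.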
# [42] = target: T1, Estrogen receptor (Mus musculus); assay: Inhibitory activity in mouse uterine weight test at 50 ug (experiment 3); format: functional
# How it was run: (§7)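 Immature female NMRI mice, 20 days old (14.5 ± 1.2 g), in random groups of 10. They received sc injections daily for 3 days of 0.1 mL olive oil containing test compound, with estrone 0.1 μg given to stimulate uterine growth. Uteri were removed 24 h after the last injection and weighed (mean ± SD). Result is percent inhibition of the estrone-stimulated uterine weight gain.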
# [43] = target: T1, Estrogen receptor (Mus musculus); assay: Inhibitory activity in mouse uterine weight test at 500 ug (experiment 3); format: functional; how it was run: as §7
# Rattus norvegicus [44] = species: Rattus norvegicus; assay: Final number of DMBA-induced hormone-dependent mammary carcinoma tumors in rats at 18 mg; format: functional; how it was run: as §2
# Rattus norvegicus [45] = species: Rattus norvegicus; assay: Final number of DMBA-induced hormone-dependent mammary carcinoma tumors in rats at 72 mg; format: functional; how it was run: as §2
# Rattus norvegicus [46] = species: Rattus norvegicus; assay: Percent change in body weight DMBA-induced hormone-dependent mammary carcinoma tumors in rats at 36 mg for 7 days; format: functional
# [47] = test system: Estrogen receptor (Bos taurus); assay: Displacement of [3H]estradiol from calf estrogen receptor
smiles,measurement,setting,value
CC(c1cccc(O)c1)C(C)c1cccc(O)c1 (configuration not stated),Tumors,Rattus norvegicus [1],29%
same,Tumors,Rattus norvegicus [2],34%
same,No. of tumors,Rattus norvegicus [3],12
same,Tumors,Rattus norvegicus [4],11%
same,Tumors,Rattus norvegicus [5],25%
same,Change,Rattus norvegicus [6],2.4%
same,Change,Rattus norvegicus [7],0.9%
same,Change,Rattus norvegicus [8],105%
same,Change,Rattus norvegicus [9],188%
same,Tumors,Rattus norvegicus [10],9%
same,Tumors,Rattus norvegicus [11],38%
same,Tumors,Rattus norvegicus [12],16%
same,Tumors,Rattus norvegicus [13],24%
same,Tumors,Rattus norvegicus [14],25%
same,Tumors,Rattus norvegicus [15],51%
same,Tumors,Rattus norvegicus [16],14%
same,No. of tumors,Rattus norvegicus [17],22
same,No. of tumors,Rattus norvegicus [18],26
same,T/C,MCF7 [19],71%
same,T/C,MCF7 [20],92% and 77%
same,T/C,MCF7 [21],107%
same,T/C,MCF7 [22],82%
same,Cell number,MCF7 [23],35900
same,Cell number,MCF7 [24],39800
same,T/C,MCF7 [25],91%
same,Cell number,MCF7 [26],32200
same,Cell number,MCF7 [27],8000
same,Cell number,MCF7 [28],7100
same,Cell number,MCF7 [29],6100
same,Cell number,MCF7 [30],33600
same,No. of tumors,Rattus norvegicus [31],21
same,Change,Rattus norvegicus [32],6%
same,Effect,[33],38.5
same,Effect,[34],36.5
same,Effect,[35],29
same,Effect,[36],10.5
same,Effect,[37],9.9
same,Effect,[38],34.3
same,T/C,MCF7 [39],121%
same,Effect,[40],inactive
same,inhibition,[41],7%
same,inhibition,[42],12%
same,inhibition,[43],31%
same,No. of tumors,Rattus norvegicus [44],16
same,No. of tumors,Rattus norvegicus [45],22
same,Change,Rattus norvegicus [46],1.6%
same,Ka,[47],1.1e+07 M⁻¹
